# Active and inactive are the calls of the source. The rule behind the calls is not given here.
# Legend:
# [1] = tested on: 786-0; assay: Growth inhibition of human 786-0 cells after 48 hrs by sulforhodamine B assay; assay type: functional, cell-based; conditions: 786-0, 48 h
# Method in brief: (§1)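 Five-dose SRB assay. Cells in RPMI 1640 with 5% FBS and 2 mM L-glutamine were seeded at 5,000–40,000 cells/well, with a TCA-fixed time-zero plate (Tz) taken at 24 h. Compound stocks were in DMSO, serially diluted 10-fold or ½-log to five concentrations, and incubated 48 h at 37 °C. Plates were stained with SRB and read at 515 nm. IC₅₀ was taken where [(Ti−Tz)/(C−Tz)]×100 = 50.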
# [2] = tested on: A498; assay: Growth inhibition of human A498 cells after 48 hrs by sulforhodamine B assay; assay type: functional, cell-based; conditions: A498, 48 h; for CC50: read-out: LC50 (the source's name); method in brief: as §1
# [3] = tested on: DU-145; assay: Growth inhibition of human DU145 cells after 48 hrs by sulforhodamine B assay; assay type: functional, cell-based; conditions: for CC50: read-out: LC50 (the source's name)
# Method in brief: (§2)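 Cells grown in RPMI 1640 with 5% FBS and 2 mM L-glutamine, seeded at 5,000–40,000 cells/well according to doubling time. After 24 h, time-zero plates are TCA-fixed. Five concentrations (10-fold or ½log dilutions, DMSO stocks) are applied for 48 h at 37 °C, 5% CO₂. Cells are TCA-fixed, SRB-stained and read at 515 nm. IC₅₀ is taken from [(Ti−Tz)/(C−Tz)]×100 = 50.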
# [4] = tested on: NCI-H460; assay: Cytotoxicity against human NCI-H460 cells assessed as cell growth at 0.001 uM after 48 hrs by sulforhodamine B assay; assay type: functional; conditions: NCI-H460, 48 h, read-out: Activity
# [5] = tested on: SF-295; assay: Cytotoxicity against human SF295 cells assessed as cell growth at 0.001 uM after 48 hrs by sulforhodamine B assay; assay type: functional; conditions: SF-295, 48 h, read-out: Activity
# [6] = tested on: SN12C; assay: Cytotoxicity against human SN12C cells assessed as cell growth at 0.001 uM after 48 hrs by sulforhodamine B assay; assay type: functional; conditions: read-out: Activity
# [7] = tested on: COLO 205; assay: Cytotoxicity against human COLO205 cells assessed as cell growth at 100 nM after 48 hrs by sulforhodamine B assay; assay type: functional; conditions: COLO 205, 48 h, read-out: Activity
# Method in brief: (§3)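 Cells grown in RPMI 1640 with 5% FBS and 2 mM L-glutamine, seeded at 5,000–40,000 cells/well by doubling time. Time-zero plates TCA-fixed after 24 h. Five concentrations (10-fold or half-log dilutions from DMSO stock) added; 48 h at 37 °C, 5% CO2. Cold TCA fixation (final 10%, 60 min, 4 °C), 0.4% SRB stain, dye solubilized in 10 mM trizma base, A515.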
# [8] = tested on: HCT-15; assay: Cytotoxicity against human HCT15 cells assessed as cell growth at 100 nM after 48 hrs by sulforhodamine B assay; assay type: functional; conditions: HCT-15, 48 h, read-out: Activity
# [9] = tested on: SNB-19; assay: Cytotoxicity against human SNB19 cells assessed as cell growth at 100 nM after 48 hrs by sulforhodamine B assay; assay type: functional; conditions: SNB-19, 48 h, read-out: Activity
# [10] = tested on: M14; assay: Cytotoxicity against human M14 cells assessed as cell growth at 100 nM after 48 hrs by sulforhodamine B assay; assay type: functional; conditions: M14, 48 h, read-out: Activity
# [11] = tested on: MDA-MB-435; assay: Cytotoxicity against human MDA-MB-435 cells assessed as cell growth at 100 nM after 48 hrs by sulforhodamine B assay; assay type: functional; conditions: MDA-MB-435, 48 h, read-out: Activity
# [12] = tested on: OVCAR-5; assay: Cytotoxicity against human OVCAR5 cells assessed as cell growth at 100 nM after 48 hrs by sulforhodamine B assay; assay type: functional; conditions: OVCAR-5, 48 h, read-out: Activity
# [13] = tested on: HOP-62; assay: Cytotoxicity against human HOP62 cells assessed as cell growth at 0.01 uM after 48 hrs by sulforhodamine B assay; assay type: functional; conditions: HOP-62, 48 h, read-out: Activity
# [14] = tested on: HCT-15; assay: Cytotoxicity against human HCT15 cells assessed as cell growth at 0.01 uM after 48 hrs by sulforhodamine B assay; assay type: functional; conditions: HCT-15, 48 h, read-out: Activity
# [15] = tested on: SW-620; assay: Cytotoxicity against human SW620 cells assessed as cell growth at 0.01 uM after 48 hrs by sulforhodamine B assay; assay type: functional; conditions: SW-620, 48 h, read-out: Activity
# [16] = tested on: SK-MEL-2; assay: Cytotoxicity against human SK-MEL-2 cells assessed as cell growth at 0.01 uM after 48 hrs by sulforhodamine B assay; assay type: functional; conditions: SK-MEL-2, 48 h, read-out: Activity
# [17] = tested on: TK-10; assay: Cytotoxicity against human TK10 cells assessed as cell growth at 10 uM after 48 hrs by sulforhodamine B assay; assay type: functional; conditions: TK-10, 48 h, read-out: Activity
# [18] = Cytotoxicity against human Hs 578T cells assessed as cell growth at 10 uM after 48 hrs by sulforhodamine B assay; assay type: functional; conditions: read-out: Activity
# [19] = tested on: T47D; assay: Cytotoxicity against human T47D cells assessed as cell growth at 10 uM after 48 hrs by sulforhodamine B assay; assay type: functional; conditions: read-out: Activity
# [20] = tested on: SF-539; assay: Cytotoxicity against human SF539 cells assessed as cell growth at 1 uM after 48 hrs by sulforhodamine B assay; assay type: functional; conditions: SF-539, 48 h, read-out: Activity
# [21] = tested on: OVCAR-5; assay: Cytotoxicity against human OVCAR5 cells assessed as cell growth at 0.01 uM after 48 hrs by sulforhodamine B assay; assay type: functional; conditions: OVCAR-5, 48 h, read-out: Activity
# [22] = tested on: ACHN; assay: Cytotoxicity against human ACHN cells assessed as cell growth at 0.01 uM after 48 hrs by sulforhodamine B assay; assay type: functional; conditions: read-out: Activity; method in brief: as §3
# [23] = tested on: Malme-3M; assay: Cytotoxicity against human MALME-3M cells assessed as cell growth at 1 uM after 48 hrs by sulforhodamine B assay; assay type: functional; conditions: read-out: Activity
# [24] = tested on: K562; assay: Growth inhibition of human K562 cells after 48 hrs by sulforhodamine B assay; assay type: functional, cell-based; conditions: for CC50: read-out: LC50 (the source's name); method in brief: as §2
# [25] = tested on: OVCAR-5; assay: Cytotoxicity against human OVCAR5 cells assessed as cell growth at 1 uM after 48 hrs by sulforhodamine B assay; assay type: functional; conditions: OVCAR-5, 48 h, read-out: Activity
# [26] = tested on: ACHN; assay: Cytotoxicity against human ACHN cells assessed as cell growth at 1 uM after 48 hrs by sulforhodamine B assay; assay type: functional; conditions: read-out: Activity; method in brief: as §3
# [27] = tested on: CAKI-1; assay: Cytotoxicity against human Caki1 cells assessed as cell growth at 1 uM after 48 hrs by sulforhodamine B assay; assay type: functional; conditions: CAKI-1, 48 h, read-out: Activity; method in brief: as §3
# [28] = tested on: A549; assay: Cytotoxicity against human A549 cells assessed as cell growth at 10 uM after 48 hrs by sulforhodamine B assay; assay type: functional; conditions: A549, 48 h, read-out: Activity; method in brief: as §3
# [29] = tested on: EKVX; assay: Growth inhibition of human EKVX cells after 48 hrs by sulforhodamine B assay; assay type: functional, cell-based; conditions: for CC50: read-out: LC50 (the source's name); method in brief: as §2
# [30] = tested on: SF-539; assay: Growth inhibition of human SF539 cells after 48 hrs by sulforhodamine B assay; assay type: functional, cell-based; conditions: for CC50: read-out: LC50 (the source's name); method in brief: as §2
compound,measurement,setting,value
CC(=O)Nc1cccc(-c2ccc(-c3ccnc(NC(=O)Nc4cc(C(F)(F)F)cc(C(F)(F)F)c4)n3)cn2)c1.Cl,GI50,[1],3.66 µM
same,IC50,[1],3.66 µM
same,LC50 (50% lethal concentration),[1],39.9 µM
same,TGI,[1],15.9 µM
same,GI50,[2],6.13 µM
same,IC50,[2],6.13 µM
same,TGI,[2],22.2 µM
same,CC50,[2],59.2 µM
same,GI50,"[3]; Homo sapiens, DU-145, 48 h",6.57 µM
same,TGI,"[3]; Homo sapiens, DU-145, 48 h",19.6 µM
same,IC50,"[3]; Homo sapiens, DU-145, 48 h, read-out: IC50",6.57 µM
same,CC50,"[3]; Homo sapiens, DU-145, 48 h",47 µM
same,growth at 0.001 µM,[4],95%
same,growth at 0.001 µM,[5],98%
same,growth at 0.001 µM,[6],94%
same,growth at 0.1 µM,[7],96%
same,growth at 0.1 µM,[8],90%
same,growth at 0.1 µM,[9],90%
same,growth at 0.1 µM,[10],92%
same,growth at 0.1 µM,[11],89%
same,growth at 0.1 µM,[12],97%
same,growth at 0.01 µM,[13],92%
same,growth at 0.01 µM,[14],91%
same,growth at 0.01 µM,[15],95%
same,growth at 0.01 µM,[16],94%
same,growth at 10 µM,[17],-54%
same,growth at 10 µM,[18],18%
same,growth at 10 µM,[19],-14%
same,growth at 1 µM,[20],37%
same,growth at 0.01 µM,[21],82%
same,growth at 0.01 µM,[22],90%
same,growth at 1 µM,[23],-50%
same,TGI,[24],inactive
same,GI50,"[24]; K562, 48 h",1.87 µM
same,IC50,"[24]; K562, 48 h",1.87 µM
same,CC50,"[24]; K562, 48 h",> 100 µM
same,growth at 1 µM,[25],62%
same,growth at 1 µM,[26],20%
same,growth at 1 µM,[27],-7%
same,growth at 10 µM,[28],-86%
same,GI50,[29],1.44 µM
same,IC50,[29],1.44 µM
same,TGI,[29],5.71 µM
same,CC50,[29],> 100 µM
same,GI50,"[30]; Homo sapiens, SF-539, 48 h",5.48 µM
same,TGI,"[30]; Homo sapiens, SF-539, 48 h",18.9 µM
same,IC50,"[30]; Homo sapiens, SF-539, 48 h, read-out: IC50",5.48 µM
same,CC50,"[30]; Homo sapiens, SF-539, 48 h",44.3 µM
CC(=O)c1ccccc1-c1ccc(-c2ccnc(NC(=O)Nc3cc(N4CCOCC4)cc(C(F)(F)F)c3)n2)cn1,GI50,[1],9.42 µM
same,IC50,[1],13 µM
same,LC50 (50% lethal concentration),[1],> 100 µM
same,TGI,[1],> 100 µM
same,GI50,[2],13 µM
same,IC50,[2],> 100 µM
same,TGI,[2],> 100 µM
same,CC50,[2],> 100 µM
same,TGI,"[3]; Homo sapiens, DU-145, 48 h",> 100 µM
same,CC50,"[3]; Homo sapiens, DU-145, 48 h",> 100 µM
same,IC50,[3]; du-145,Not Active
same,growth at 0.001 µM,[4],109%
same,growth at 0.001 µM,[5],93%
same,growth at 0.001 µM,[6],93%
same,growth at 0.1 µM,[7],107%
same,growth at 0.1 µM,[8],92%
same,growth at 0.1 µM,[9],95%
same,growth at 0.1 µM,[10],77%
same,growth at 0.1 µM,[11],92%
same,growth at 0.1 µM,[12],91%
same,growth at 0.01 µM,[13],100%
same,growth at 0.01 µM,[14],98%
same,growth at 0.01 µM,[15],106%
same,growth at 0.01 µM,[16],105%
same,growth at 10 µM,[17],27%
same,growth at 10 µM,[18],13%
same,growth at 10 µM,[19],66%
same,growth at 1 µM,[20],45%
same,growth at 0.01 µM,[21],100%
same,growth at 0.01 µM,[22],99%
same,growth at 1 µM,[23],24%
same,GI50,"[24]; K562, 48 h",> 100 µM
same,IC50,"[24]; K562, 48 h",> 100 µM
same,TGI,"[24]; K562, 48 h",> 100 µM
same,CC50,"[24]; K562, 48 h",> 100 µM
same,growth at 1 µM,[25],96%
same,growth at 1 µM,[26],42%
same,growth at 1 µM,[27],58%
same,growth at 10 µM,[28],74%
same,GI50,[29],> 100 µM
same,IC50,[29],> 100 µM
same,TGI,[29],> 100 µM
same,CC50,[29],> 100 µM
same,TGI,"[30]; Homo sapiens, SF-539, 48 h",> 100 µM
same,CC50,"[30]; Homo sapiens, SF-539, 48 h",> 100 µM
same,IC50,[30]; sf-539,Not Active
